Measured values published in ChEMBL document CHEMBL1649306, “Arylimidamide DB766, a potential chemotherapeutic candidate for Chagas' disease treatment” (Antimicrob Agents Chemother, 2010).
Calls of active or inactive are those of the source. The rule behind the calls is not given here.

What was measured:
Trypanosoma cruzi [1] = assay: Antitrypanosomal activity against Trypanosoma cruzi Columbian bloodstream forms infected in C3H mouse assessed as reduction in parasite-induced weight loss at 25 mg/kg/day, ip administered 5 days postinfection for 10 consecutive days measured after 120 days; format: functional, organism-based
Procedure, shortened: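 Body weight of infected, treated mice followed from 0 to 120 dpi.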

Trypanosoma cruzi [2] = assay: Antitrypanosomal activity against Trypanosoma cruzi Y bloodstream forms infected in Swiss-Webster mouse assessed as survival of mouse at 25 mg/kg/day, ip administered 5 days postinfection for 10 consecutive days measured on day 120; format: functional, organism-based
Procedure, shortened: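 Male Swiss mice infected i.p. with 10^4 Y strain bloodstream forms. Given 0.2 ml i.p. at 5 and 8 dpi, or daily for 10 days from 5 dpi; reference drug given by gavage. Parasitemia measured by the Pizzi-Brener method, cumulative mortality checked daily to 120 dpi, n ≥ 6 per group.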

Trypanosoma cruzi [3] = assay: Antitrypanosomal activity against bloodstream forms of Trypanosoma cruzi Y after 2 hrs by light microscopy in presence of 96% mouse blood; format: functional, organism-based
Procedure, shortened: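 Bloodstream trypomastigotes held at 4°C in freshly isolated mouse blood (96%) with serial dilutions up to 32 μM. Live motile parasites counted by light microscopy in a Neubauer chamber, giving an IC50 for each exposure time.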

Mus musculus = assay: Toxicity in female Swiss-Webster mouse assessed as mortality at cumulative dose of 200 mg/kg, ip measured after 48 hrs; format: organism-based; design: dose 200 mg/kg, route intraperitoneal; settings: in vivo
Procedure, shortened: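 Uninfected 8–10-week-old female and male Swiss Webster and C3H/He (H-2k) mice injected i.p. on day 1 every 2 h with escalating doses: 5, 15, 30, 50 and 100 mg/kg (cumulative 20, 50, 100, 200 mg/kg). Toxic and subtoxic signs inspected on days 2–3 per OECD guidelines; tolerated dose set at 48 h.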

## CC(C)Oc1cc(NC(=N)c2ccccn2)ccc1-c1ccc(-c2ccc(NC(=N)c3ccccn3)cc2OC(C)C)o1
Trypanosoma cruzi [1]
  Activity: inactive
Trypanosoma cruzi [2]
  Activity: Active
Trypanosoma cruzi [3]
  IC50: 560 nM
Mus musculus
  Activity: Non-toxic
